Test results as given in ChEMBL document CHEMBL1156295, “In vitro and in vivo photocytotoxicity of boron dipyrromethene derivatives for photodynamic therapy” (J Med Chem, 2010).
pIC50: −log10 of the molar value.

Legend:
HSC-2 [1] = assay: Induction of apoptosis in human HSC2 cells irradiated with 4.1 J/cm^2 broad spectrum light assessed as apoptotic cells at 0.5 uM after 12 hrs of irradiation by annexin V-FITC staining; assay type: functional
Procedure, shortened: (§1)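 HSC-2 cells at 50% confluency in dishes, treated 2 h, then irradiated (4.1 J/cm2 broad spectrum) or kept dark. At intervals, floating and trypsinized cells pooled, washed in cold PBS, resuspended at 1 × 10^6 cells/mL in binding buffer. Stained 15 min in the dark at room temperature with annexin V-FITC and propidium iodide. 1 × 10^4 cells read by flow cytometry (FL1, FL3).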

HSC-2 [2] = assay: Induction of apoptosis in human HSC2 cells irradiated with 4.1 J/cm^2 broad spectrum light assessed as viable cells at 0.5 uM after 24 hrs of irradiation by annexin V-FITC staining; assay type: functional; details: HSC-2, light or radiation study, read-out: Activity; procedure, shortened: as §1
HSC-2 [3] = assay: Cell cycle arrest in human HSC2 cells irradiated with 4.1 J/cm^2 broad spectrum light assessed as accumulation at G1 phase at 0.25 uM after 4 hrs by flow cytometry relative to control; assay type: functional
Procedure, shortened: (§2)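 HSC-2 cells given compound for 2 h, then irradiated with broad-spectrum light (or kept dark). Floating plus trypsinized adherent cells collected at set times after irradiation. Fixed in 70% ice-cold ethanol overnight at 4 °C, then stained 30 min with 20 μg/mL RNase A and 1 μM SYTOX Green. 1 × 10^4 cells read by flow cytometry (488 nm laser, FL1 530/30).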

HL-60 [4] = assay: Cytotoxicity against human HL60 cells after 24 hrs by MTT assay; assay type: functional, cell-based; details: HL-60, 24 h
Procedure, shortened: (§3)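 HL60 at 15000 cells/well; HSC-2 and HK1 at 3000 cells/well, adhered overnight; phenol-red-free medium with 10% FBS. Compound tested at 0.001–100.0 μM from DMSO stock; controls 0.01% DMSO. After 2 h, irradiated with broad-spectrum light at 6.8 mW/cm2, or dark. After 24 h, MTT 4 h at 37 °C, formazan in DMSO, A570. Three determinations, mean ± SD.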

HSC-2 [5] = assay: Cell cycle arrest in human HSC2 cells irradiated with 4.1 J/cm^2 broad spectrum light assessed as accumulation at G2/M phase at 0.25 uM after 8 hrs by flow cytometry relative to control; assay type: functional; procedure, shortened: as §2
HSC-2 [6] = assay: Cell cycle arrest in human HSC2 cells irradiated with 4.1 J/cm^2 broad spectrum light assessed as accumulation at sub-G1 phase at 0.25 uM after 6 hrs by flow cytometry relative to control; assay type: functional; procedure, shortened: as §2
HSC-2 [7] = assay: Cell cycle arrest in human HSC2 cells irradiated with 4.1 J/cm^2 broad spectrum light assessed as accumulation at G2/M phase at 0.25 uM after 6 hrs by flow cytometry relative to control; assay type: functional; procedure, shortened: as §2
HSC-2 [8] = assay: Cell cycle arrest in human HSC2 cells irradiated with 4.1 J/cm^2 broad spectrum light assessed as accumulation at sub-G1 phase at 0.25 uM after 4 hrs by flow cytometry relative to control; assay type: functional; procedure, shortened: as §2
HSC-2 [9] = assay: Induction of apoptosis in human HSC2 cells irradiated with 4.1 J/cm^2 broad spectrum light assessed as apoptotic cells at 0.5 uM after 16 hrs of irradiation by annexin V-FITC staining; assay type: functional; procedure, shortened: as §1
HSC-2 [10] = assay: Cell cycle arrest in human HSC2 cells irradiated with 4.1 J/cm^2 broad spectrum light assessed as accumulation at G1 phase at 0.25 uM after 2 hrs by flow cytometry relative to control; assay type: functional; procedure, shortened: as §2
[11] = Cellular uptake in human HSC2 cells assessed as intracellular localization in to mitochondria labeled with rhodamine 123 dye at 100 nM by spinning disk confocal microscopy; assay type: ADME; details: hsc-2, 0.1 µM
Procedure, shortened: (§4)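 HSC-2 cells grown on glass coverslips, co-incubated at room temperature for 15–30 min with compound plus probe: ER-Tracker 100 nM, LysoTracker 500 nM or Rh123 100 nM. Rinsed in PBS. XY sections at 0.2 μm imaged; excitation 330–385 nm for ER/Lyso probes, 460–490 nm for Rh123, 520–550 nm for photosensitizer.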

[12] = Phototoxicity against human HK1 cells irradiated with 4.1 J/cm^2 broad spectrum light treated 2 hrs before irradiation measured after 24 hrs by MTT assay; assay type: functional, cell-based; details: HK-1, light or radiation study; procedure, shortened: as §3
[13] = Cytotoxicity against human HK1 cells after 24 hrs by MTT assay; assay type: functional, cell-based; details: HK-1, 24 h; procedure, shortened: as §3
[14] = Cellular uptake in human HSC2 cells assessed as intracellular localization in to nuclear membrane at 100 nM by spinning disk confocal microscopy; assay type: ADME, cell-based; details: hsc-2, 0.1 µM; procedure, shortened: as §4
HSC-2 [15] = assay: Cell cycle arrest in human HSC2 cells irradiated with 4.1 J/cm^2 broad spectrum light assessed as accumulation at G2/M phase at 0.25 uM after 12 hrs by flow cytometry relative to control; assay type: functional; procedure, shortened: as §2
HSC-2 [16] = assay: Phototoxicity against human HSC2 cells irradiated with 4.1 J/cm^2 broad spectrum light treated 2 hrs before irradiation measured after 24 hrs by MTT assay; assay type: functional, cell-based; details: HSC-2, light or radiation study; procedure, shortened: as §3
HSC-2 [17] = assay: Induction of apoptosis in human HSC2 cells irradiated with 4.1 J/cm^2 broad spectrum light assessed as apoptotic cells at 0.5 uM after 24 hrs of irradiation by annexin V-FITC staining; assay type: functional; procedure, shortened: as §1
HSC-2 [18] = assay: Cell cycle arrest in human HSC2 cells irradiated with 4.1 J/cm^2 broad spectrum light assessed as accumulation at G1 phase at 0.25 uM after 8 hrs by flow cytometry relative to control; assay type: functional; procedure, shortened: as §2
HSC-2 [19] = assay: Induction of apoptosis in human HSC2 cells in dark assessed as apoptotic cells at 0.5 uM after 24 hrs by annexin V-FITC staining; assay type: functional; procedure, shortened: as §1
HSC-2 [20] = assay: Cell cycle arrest in human HSC2 cells irradiated with 4.1 J/cm^2 broad spectrum light assessed as accumulation at sub-G1 phase at 0.25 uM after 12 hrs by flow cytometry relative to control; assay type: functional; procedure, shortened: as §2
HSC-2 [21] = assay: Induction of apoptosis in human HSC2 cells irradiated with 4.1 J/cm^2 broad spectrum light assessed as viable cells at 0.5 uM after 12 hrs of irradiation by annexin V-FITC staining; assay type: functional; details: HSC-2, light or radiation study, read-out: Activity; procedure, shortened: as §1
HSC-2 [22] = assay: Induction of apoptosis in human HSC2 cells irradiated with 4.1 J/cm^2 broad spectrum light assessed as viable cells at 0.5 uM after 16 hrs of irradiation by annexin V-FITC staining; assay type: functional; details: HSC-2, light or radiation study, read-out: Activity; procedure, shortened: as §1
HSC-2 [23] = assay: Cell cycle arrest in human HSC2 cells in dark assessed as accumulation at G1 phase at 0.25 uM after 12 hrs by flow cytometry relative to control; assay type: functional; procedure, shortened: as §2
HSC-2 [24] = assay: Cytotoxicity against human HSC2 cells after 24 hrs by MTT assay; assay type: functional, cell-based; details: HSC-2, 24 h; procedure, shortened: as §3
[25] = Cellular uptake in human HSC2 cells assessed as intracellular localization in to lysosome labeled with lyso-tracker DND22 dye at 100 nM by spinning disk confocal microscopy; assay type: ADME, cell-based; details: hsc-2, 0.1 µM; procedure, shortened: as §4
HL-60 [26] = assay: Phototoxicity against human HL60 cells irradiated with 4.1 J/cm^2 broad spectrum light treated 2 hrs before irradiation measured after 24 hrs by MTT assay; assay type: functional, cell-based; details: HL-60, light or radiation study; procedure, shortened: as §3
HSC-2 [27] = assay: Cell cycle arrest in human HSC2 cells irradiated with 4.1 J/cm^2 broad spectrum light assessed as accumulation at G2/M phase at 0.25 uM after 4 hrs by flow cytometry relative to control; assay type: functional; procedure, shortened: as §2
HSC-2 [28] = assay: Cell cycle arrest in human HSC2 cells irradiated with 4.1 J/cm^2 broad spectrum light assessed as accumulation at sub-G1 phase at 0.25 uM after 2 hrs by flow cytometry relative to control; assay type: functional; procedure, shortened: as §2

Drug uptake [11]: Active
Activity [14]: Not Active
Drug uptake [25]: Active
Compound: CC1=C(I)C(C)=[N+]2C1=C(CCC(=O)O)c1c(C)c(I)c(C)n1[B-]2(F)F
Activity (HSC-2 [1]): 20.7%
viability at 0.5 µM (HSC-2 [2]): 10.1%
Activity (HSC-2 [3]): 33.8%
pIC50 (HL-60 [4]): < 4.00
Activity (HSC-2 [5]): 48.8%
Activity (HSC-2 [6]): 3.9%
Activity (HSC-2 [7]): 55.5%
Activity (HSC-2 [8]): 3.7%
Activity (HSC-2 [9]): 47.4%
Activity (HSC-2 [10]): 46.3%
pIC50 [12]: 6.24
pIC50 [13]: 4.25
Activity (HSC-2 [15]): 26%
pIC50 (HSC-2 [16]): 7.00
Activity (HSC-2 [17]): 89.9%
Activity (HSC-2 [18]): 30.3%
Activity (HSC-2 [19]): 3%
Activity (HSC-2 [20]): 10.6%
viability at 0.5 µM (HSC-2 [21]): 79.3%
viability at 0.5 µM (HSC-2 [22]): 52.6%
Activity (HSC-2 [23]): 55.2%
pIC50 (HSC-2 [24]): < 4.00
pIC50 (HL-60 [26]): 7.35
Activity (HSC-2 [27]): 48.4%
Activity (HSC-2 [28]): 3.7%
